# Measured values pooled from the literature.
# Lines come from different studies, so protocols differ. pEC50, pIC50: −log10 of the molar value.
# Observed: cell growth or viability
Structure (SMILES),cell line,assay,conditions,measurement,result
O=C(Nc1ccc(-c2ccccc2)cc1)c1cnn(-c2ccc([N+](=O)[O-])cc2)c1C(F)(F)F,LX-2,MTS,"50 µM, 72 h",inhibition,12.4%
O=[N+]([O-])c1cc(I)c(O)c(C=NNc2ccc(Br)cc2)c1,HEK-293T,MTT,24 h,pIC50,4.94
COc1cc(NC(=O)c2cnn(-c3ccc([N+](=O)[O-])cc3)c2C(F)(F)F)cc(OC)c1OC,LX-2,MTS,"50 µM, 72 h",inhibition,11%
COc1ccc(NC(=O)Nc2ccc(-c3cn(Cc4ccc(C)cc4)nn3)cc2)cc1,Huh-7,CCK-8,"50 µM, 72 h",viability,64.7%
O=C(Nc1ccc(Cl)cc1)Nc1ccc(-c2cn(Cc3ccc(Br)cc3)nn2)cc1,Huh-7,CCK-8,"50 µM, 72 h",viability,65%
O=[N+]([O-])c1cc(Br)c(O)c(C=NNc2ccc(Cl)cc2)c1,HEK-293T,MTT,24 h,pIC50,4.77
O=C(Nc1ccc(-c2cn(Cc3ccc(Br)cc3)nn2)cc1)Nc1ccccc1Br,Huh-7,CCK-8,"50 µM, 48 h",viability,70.8%
CC(C)C[C@H](NC(=O)[C@H](Cc1ccccc1)NC(=O)c1cnccn1)B(O)O,HepG2,ATP luminescence,48 h,pEC50,11.15
O=C(Nc1cccc(-c2cn(Cc3ccc(Br)cc3)nn2)c1)Nc1ccccc1Br,Huh-7,CCK-8,"50 µM, 48 h",viability,61.2%
COc1ccc(NC(=O)Nc2cccc(-c3cn(Cc4ccc(Br)cc4)nn3)c2)cc1,Huh-7,CCK-8,"50 µM, 72 h",viability,10.7%
O=C(Nc1ccc(Cl)cc1)Nc1ccc(-c2cn(Cc3cccc(Cl)c3)nn2)cc1,Huh-7,CCK-8,"50 µM, 72 h",viability,70.4%
COc1ccc(NC(=O)NCc2cn(Cc3ccccc3C)nn2)cc1,Huh-7,CCK-8,"50 µM, 72 h",viability,86.8%
